Many of the other results were omitted from the sample, so hits are more common in it than they were.
Fibroblast inh – blocks proliferation of human lung fibroblasts. LL 47 human lung fibroblast viability, ATP luminescence; hits give low values. viability, % at 10 µM. 85,000 tested, 1.1% active. AID 719;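 active = viability at or below 50% in the single dose screen; inactive = viability above 50%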;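 also: compound exposure lasted 72 h before the ATP readout; 100% = median luminescence of untreated cell-only wells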
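Material: Human LL 47 lung fibroblast cells | Input: 1,150 cells/well | Buffer or medium: IMEM plus 15% FBS | Compound dosing: 0.1% DMSO in all compound wells | Times: Overnight cell rest, 72 h compound treatment at 37 °C | Signal: CellTiter-Glo luminescence measuring cellular ATP | Measure: % viability versus median cells-only luminescence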
H69AR growth 86K – growth inhibitors of human H69AR lung tumor cells. H69AR lung tumor viability, ATP luminescence, 72 h; hits give low values. AID 598. 85,000 tested, 6% active. viability, % at 10 µM;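 active = viability at or below 40%; inactive = viability above 40%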;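 also: multidrug resistant small cell line overexpressing MRP-1 efflux transporter; 100% = mean luminescence of untreated control wells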
HUVEC inhibit – human endothelial cell proliferation inhibition; HUVEC proliferation, CellTiter-Glo luminescence, 72 h; hits give low values; viability, % at 10 µM (by protocol); 86,000 tested, 1.1% active; AID 648;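 active = viability at or below 30%; inactive = viability above 30%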;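 also: 100% = median luminescence of DMSO-only cell control wells on each plate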
PTEN del growth – suppresses growth of cells with PTEN deletion | HCT116 PTEN-null viability, CellTiter-Glo, 60 h; hits give low values | viability, % at 10 µM | 140,000 tested, 1.2% active;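 active = viability at or below a set limit, 4 SD under the median of all tested compounds, cut at about 3.7% in these data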;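 also: PTEN knockout HCT116 line with beta catenin targeted HCT116 as companion control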
bCat KO growth – beta-catenin-lacking colon tumor cell growth suppression; AID 818; viability, % at 10 µM; HCT116 beta-catenin knockout viability, CellTiter-Glo, 60 h; hits give low values; 140,000 tested, 1.5% active;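 active = viability at or under a set limit, the compound median less 4 SD, cut at about 6% in these data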;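 also: 0% = Hyamine 1622 control at 20 µM and 100% = untreated cell control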
The depositor's hits bear a star; / = not tested or not shown.

SMILES | Fibroblast inh | H69AR growth 86K | HUVEC inhibit | PTEN del growth | bCat KO growth
Cc1cccc(N2CCN(S(=O)(=O)c3ccc(S(=O)(=O)N4CCCC4)cc3)CC2)c1C | 55 | 16* | 65 | 77 | 89
COc1ccc(OC)c(NC(=O)c2ccc3c(=O)n(CCc4ccccc4)c(=S)[nH]c3c2)c1 | / | / | / | 42 | 51
C#CCN1C(=O)C(O)(CC(=O)c2cccc(OC)c2)c2ccccc21 (stereo unspecified) | 102 | 20* | 93 | 19 | 34
Cc1ccc(-c2nn3c(C)nnc3s2)cc1NC(=O)CSc1ccc(Cl)cc1 | 80 | 93 | 29* | 96 | 99
CCOC(=O)CSc1nc2cc(OC)ccc2cc1C#N | 85 | 96 | 73 | 28 | 19
COc1ccccc1C(=O)Oc1cc(N)n(S(=O)(=O)c2ccc(C)cc2)n1 | / | / | / | 105 | 96
CC(C)C1Oc2ccccc2N(CC(=O)N(Cc2ccccn2)CC2CCCO2)C1=O (stereo unspecified) | 93 | 71 | 103 | 92 | 98
COc1ccccc1Nc1nnc(SCc2cc(=O)n3cc(C)ccc3n2)s1 | / | / | / | 80 | 83
OCCN1CCN(c2nc(-c3ccccc3)c3cc(Cl)ccc3n2)CC1 | 94 | 8.3* | 34 | 71 | 73
COc1ccccc1CNC(=O)C1CCN(Cc2nc(-c3ccc(Cl)cc3)oc2C)CC1 | 103 | 66 | 42 | / | /
Cc1ccc(C2C3=C(CCCC3=O)N=C3c4ccccc4C(=O)C32)cc1 (stereo unspecified) | / | / | / | 75 | 83
CC1(C)C(c2ccccn2)=[N+]([O-])C(C)(C)N1O | 96 | 92 | 98 | 97 | 94
CCCc1nnc(NC(=O)c2c(O)c3cccc4c3n(c2=O)CC4)s1 | 111 | 18* | 109 | / | /
O=c1cc(N2CCC3(CC2)OCCO3)[nH]c(=O)n1C1CCCCC1 | 94 | 69 | 99 | 100 | 92
Nc1ccc2nc(-c3ccccc3)[nH]c2c1 | 100 | 33* | 86 | 87 | 81
c1ccc(-n2ncc3c(N4CCN(CCOc5cccc6ccccc56)CC4)ncnc32)cc1 | 96 | 77 | 73 | 68 | 69
CC(=O)Nc1cccc(C(=O)/C=C/c2ccc(C)cc2)c1 | / | / | / | 1.9* | 2.7*
Cc1cc(C)n2nc(SCC(=O)Nc3c(C)nn(-c4ccccc4)c3C)nc2n1 | 109 | 91 | 112 | 114 | 106
CC(C)CC(COCc1cccc(Cl)c1)N1CCN(C(=O)c2ccc(C(F)(F)F)cc2)CCC1=O (stereo unspecified) | / | / | / | 60 | 68
CCOc1ccc(C(=O)Nc2ccc(NC(=O)c3ccco3)c(Cl)c2)cc1Br | / | / | / | 53 | 70
Cc1ccc(OC(=S)Nc2ccc(F)cc2)cc1 | 95 | 87 | 99 | 89 | 93
CCN(CC)c1ccc(/C=N/NC(=S)NCc2ccccc2)c(O)c1 | / | / | / | 15 | 20
CN1C2C=C3C(C#N)=C(N)C(C#N)(C#N)[C@@H](c4cccc(F)c4)[C@@H]3C1CC2 (stereo partly specified) | 98 | 81 | 100 | 97 | 94
O=C(NC1CCCCC1)N(CCN1CCOCC1)Cc1cc2cc3c(cc2[nH]c1=O)OCCO3 | 87 | 80 | 85 | 87 | 90
CCC(C)c1ccc(-c2cc(C(=O)OCC(=O)Nc3cc(C)on3)c3ccccc3n2)cc1 (stereo unspecified) | 81 | 9.5* | 45 | 80 | 67
SMILES | Fibroblast inh | H69AR growth 86K | HUVEC inhibit | PTEN del growth | bCat KO growth
CCn1c2ccccc2c2nc3cc(S(=O)(=O)N4CCOCC4)ccc3nc21 | 84 | 6.1* | 90 | 84 | 69
c1ccc(-c2cccc(-c3ccccn3)n2)nc1 | 29* | 8.8* | 10* | 17 | 15
CCNC(=S)Nc1cc(OCC)c(NC(=O)c2cccs2)cc1OCC | / | / | / | 102 | 100
COc1ccc(C(=O)N/N=C(\c2ccccc2)c2ccccn2)cc1 | / | / | / | 6 | 4.6*
CCc1c(C)c(C#N)c2nc3ccccc3n2c1-n1nc(C)cc1C | 95 | 62 | 114 | 88 | 86
CCOc1ccc(Br)cc1S(=O)(=O)Nc1cccc(S(=O)(=O)N(C)C)c1 | / | / | / | 93 | 85
Cc1ccc(-n2nnnc2SCC(=O)Nc2ccc3c(c2)COC3=O)cc1C | 27* | 95 | 89 | 80 | 83
Cc1cccc(C)c1OCC(=O)Nc1oc(-c2ccccc2)c(-c2ccccc2)c1C#N | 96 | 27* | 68 | / | /
COc1ccccc1-c1nnc(Nc2nc3c(OC)cccc3s2)o1 | / | / | / | 8 | 5.1*
CS(=O)(=O)Nc1ccc(C2=NN(S(C)(=O)=O)C(c3ccc4c(c3)OCO4)C2)cc1 (stereo unspecified) | / | / | / | 81 | 84
FC(F)(F)c1cccc(Oc2nc(-c3ccccc3)nnc2C(F)(F)F)c1 | / | / | / | 96 | 96
Cc1cc2ncn(S(=O)(=O)c3ccc(S(=O)(=O)N4CCCCCC4)cc3)c2cc1C | 98 | 35* | 89 | / | /
COc1cc(C(Nc2ccccn2)c2ccc3ccc(C)nc3c2O)cc(OC)c1O (stereo unspecified) | 38* | 0.3* | 14* | 2.5* | 2.9*
Nc1c(C(=O)Nc2cccc(Cl)c2Cl)sc2nc(-c3cccnc3)ccc12 | / | / | / | 1.3* | 1.5*
Cc1cc(C)c2nc(C(F)(F)F)nc(NCCCN3CCOCC3)c2c1 | 51 | 8.9* | 6.4* | 38 | 23
Cc1ccc(S(=O)(=O)c2c(N)n(CCCO)c3nc4ccccc4nc23)cc1 | 96 | 83 | 87 | 81 | 87
O=c1c2ccccc2nc(/C=C/c2ccc([N+](=O)[O-])o2)n1CCCO | / | / | / | 1.3* | 1.5*
Cc1ccc2nc(NC(=O)CN(C)S(=O)(=O)c3cccc4nsnc34)sc2c1 | 25* | 12* | 29* | 31 | 41
O=Cc1c(N2CCCCCC2)nc2ccccn2c1=O | 94 | 102 | 93 | 91 | 91
CCOC(=O)C1=C(O)c2ccccc2C(=O)/C1=C\c1ccc(CC)cc1 | / | / | / | 68 | 74
COc1ccc(S(=O)(=O)n2nc(OC(=O)c3c(-c4ccccc4Cl)noc3C)cc2N)cc1 | 110 | 28* | 83 | 94 | 97
C=CCOn1c(C)c(C(C)=O)c2c3no[n+]([O-])c3ccc21 | 88 | 29* | 74 | 90 | 88
Cc1ccc(NC(=O)c2nnn(CC(=O)Nc3ccccc3)c2N)cc1C | 72 | 25* | 81 | 77 | 62
Cc1ccc2nc(NC3=NCN(Cc4ccc5c(c4)OCO5)CN3)nc(C)c2c1 | 42* | 28* | 65 | / | /
N#CC1=C(N)C(C#N)(C#N)C(c2cccnc2)C2CC(c3ccccc3)CC=C12 (stereo unspecified) | 44* | 1.6* | 5.9* | 82 | 83
Cc1sc2nc(CN3CCOCC3)nc(NS(=O)(=O)c3ccccc3)c2c1C | 105 | 89 | 94 | 97 | 99
Cc1ccccc1CS(=O)(=O)c1cnc2ccccc2n1 | 76 | 16* | 74 | 8 | 15
CCN(CC)C(=S)Nc1cc(C(=O)OC)ccc1C(=O)OC | / | / | / | 98 | 88

Screening results: PubChem, SRMLSC
